pIC50: −log10 of the molar value. The source made the active and inactive calls. The rule behind the calls is not given here.
Assays:
Mus musculus = assay: Toxicity in human VCaP cells xenografted CD-1 nu/nu mouse assessed as body weight loss at 10 mg/kg, po for 4 consecutive weeks starting on day 35 of tumor implantation measured up to 100 days; format: organism-based; set-up: dose 10 mg/kg, route oral; settings: in vivo, 2400 h
Method in brief: (§1)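 Male CD-1 nu/nu mice, 5–6 weeks old, injected s.c. in the flank with 10⁶ VCaP cells in 50% Matrigel/50% serum-free medium. When tumors reached 50–100 mg, mice were randomized, 5 per group. Daily oral gavage at 10 mg/kg for 4 weeks in 80% PEG-400/20% Tween-80; controls got vehicle. Tumor weight from caliper (a×b²/2) three times weekly; body weight monitored.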

VCaP [1] = assay: Antitumor activity against human VCaP cells xenografted in CD-1 nu/nu mouse assessed as tumor regression at 10 mg/kg, po for 4 consecutive weeks starting on day 35 of tumor implantation measured after 100 days; format: functional, organism-based; set-up: dose 10 mg/kg; method in brief: as §1
[2] = Cytotoxicity against african green monkey COS7 cells; format: cell-based; settings: chlorocebus aethiops, cos-7
LNCaP [3] = assay: Inhibition of R1881-induced DNA synthesis in human LNCAP cells at 10 to 20 uM after 18 hrs by BrdU incorporation assay; format: functional, cell-based
Method in brief: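 Quiescent LNCaP cells on coverslips treated 18 h with 10 nM R1881 ± compound (10 or 20 μM), then pulsed with 100 μM BrdU. Incorporation scored by anti-BrdU immunofluorescence as % of total nuclei.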

[4] = Inhibition of R1881-induced DNA synthesis in Androgen receptor-negative human DU145 cells at 10 to 20 uM after 18 hrs by BrdU incorporation assay; format: cell-based; settings: du-145, 18 h
VCaP [5] = assay: Antitumor activity against human VCaP cells xenografted in CD-1 nu/nu mouse assessed as tumor regression at 10 mg/kg, po for 4 consecutive weeks starting on day 35 of tumor implantation measured after 60 days; format: functional, organism-based; set-up: dose 10 mg/kg; method in brief: as §1
[6] = molecular target: T1, Androgen receptor (Homo sapiens) (UniProt P10275); assay: Displacement of [3H]R1881 from androgen receptor in human LNCAP cells at 2 uM after 24 hrs by liquid scintillation counting; format: cell-based
T1 sequence (whole entry): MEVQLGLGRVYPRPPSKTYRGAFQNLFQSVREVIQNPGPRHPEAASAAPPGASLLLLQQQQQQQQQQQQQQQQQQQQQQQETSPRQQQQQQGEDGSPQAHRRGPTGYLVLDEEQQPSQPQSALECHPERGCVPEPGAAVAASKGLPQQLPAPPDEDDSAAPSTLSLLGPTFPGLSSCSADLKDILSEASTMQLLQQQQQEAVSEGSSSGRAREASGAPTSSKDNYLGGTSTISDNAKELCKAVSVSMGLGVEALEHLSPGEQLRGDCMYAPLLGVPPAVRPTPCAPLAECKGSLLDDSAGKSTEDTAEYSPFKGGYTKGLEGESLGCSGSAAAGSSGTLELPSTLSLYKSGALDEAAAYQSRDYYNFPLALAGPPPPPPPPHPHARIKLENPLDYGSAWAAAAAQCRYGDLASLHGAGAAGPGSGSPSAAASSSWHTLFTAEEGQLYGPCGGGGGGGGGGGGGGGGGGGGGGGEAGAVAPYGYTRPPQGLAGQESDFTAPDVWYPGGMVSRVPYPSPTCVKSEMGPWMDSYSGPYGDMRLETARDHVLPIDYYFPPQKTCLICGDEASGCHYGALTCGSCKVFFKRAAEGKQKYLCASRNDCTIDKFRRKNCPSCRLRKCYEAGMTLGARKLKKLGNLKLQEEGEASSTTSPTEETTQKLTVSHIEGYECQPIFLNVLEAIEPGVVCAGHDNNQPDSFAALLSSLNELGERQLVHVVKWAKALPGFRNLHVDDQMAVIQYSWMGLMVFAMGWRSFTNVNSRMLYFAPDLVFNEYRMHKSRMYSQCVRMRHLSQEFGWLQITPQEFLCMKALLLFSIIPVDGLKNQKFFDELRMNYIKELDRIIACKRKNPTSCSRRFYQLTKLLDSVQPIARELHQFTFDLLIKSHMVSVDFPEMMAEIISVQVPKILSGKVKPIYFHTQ

LNCaP [7] = assay: Growth inhibition of human LNCAP cells expressing mutant androgen receptor after 144 hrs by SRB assay; format: cell-based; settings: Homo sapiens, LNCaP, read-out: GI50
Method in brief: (§2)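 Cells exposed for 144 h starting 24 h after seeding, 5000 cells/well. SRB assay with OD read at 490 nm. Growth inhibition calculated as (ODtreated−ODzero)/(ODcontrol−ODzero)×100; OD below ODzero counted as cell killing. Octuplicate wells, three independent experiments; IG50 and LC50 taken from this calculation.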

CWR22R = assay: Inhibition of cell survival in human CWR22Rv1 cells after 144 hrs by TUNEL assay; format: functional, cell-based; settings: 22Rv1, 144 h
[8] = molecular target: T1, Androgen receptor (Homo sapiens); assay: Inhibition of androgen receptor in human LNCAP cells assessed as reduction in PSA mRNA level at 0.5 to 20 uM after 24 hrs by RT-PCR analysis; format: cell-based
LNCaP [9] = assay: Cytotoxicity against human LNCAP cells expressing mutant androgen receptor assessed as reduction in cell viability; format: cell-based
[10] = Inhibition of cell survival in human VCaP cells after 144 hrs by TUNEL assay; format: cell-based
Method in brief: (§3)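 Cells treated 144 h starting 24 h after seeding. Fixed in 1% paraformaldehyde then 70% ethanol, labeled with TUNEL mix (TdT, FITC-dUTP) for 60 min at 37 °C, counterstained with propidium iodide/RNase, and analyzed by flow cytometry for % apoptotic cells. For LNCaP and LNCaP-AR, compounds at 20 μM, three independent experiments.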

LNCaP [11] = assay: Effect on cell migration in serum-stimulated human LNCAP cells by transwell assay; format: ADME, cell-based
[12] = Cytotoxicity against human PC3 cells after 144 hrs by SRB assay; format: cell-based; settings: pc-3, 144 h; method in brief: as §2
LNCaP [13] = assay: Inhibition of R1881-induced migration of human LNCAP cells at 10 uM after 24 hrs by wound-healing assay; format: functional, cell-based
Method in brief: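 Confluent quiescent LNCaP monolayers scratched, washed, and given 10 nM R1881 ± 10 μM compound for 24 h. Wound closure assessed from phase-contrast images; four experiments.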

[14] = molecular target: T1, Androgen receptor (Homo sapiens); assay: Displacement of [3H]R1881 from androgen receptor in human LNCAP cells at 1 uM after 24 hrs by liquid scintillation counting; format: cell-based
LNCaP [15] = assay: Growth inhibition of (R)-bicalutamide-resisitant human LNCAP cells after 144 hrs by SRB assay; format: functional; method in brief: as §2
[16] = Growth inhibition of human LNCaP-AR cells expressing wild-type androgen receptor after 144 hrs by SRB assay; format: functional; method in brief: as §2
[17] = molecular target: T1, Androgen receptor (Homo sapiens); assay: Inhibition of androgen receptor in R1881-stimulated (R)-bicalutamide-resisitant human LNCAP cells assessed as reduction in PSA mRNA level at 20 uM after 24 hrs by RT-PCR analysis; format: cell-based
Method in brief: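 LNCaP or LNCaP-Rbic cells (Rbic kept in 20 μM bicalutamide), 24 h after seeding, stimulated with 10 nM R1881 and treated 24 h with 10 or 20 μM compound. PSA mRNA measured by SYBR Green real-time RT-PCR in triplicate reactions, normalized to GAPDH and HPRT, expressed as fold over untreated. Two independent experiments.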

LNCaP [18] = assay: Inhibition of cell survival in (R)-bicalutamide-resisitant human LNCAP cells after 144 hrs by TUNEL assay; format: cell-based; method in brief: as §3
DU-145 = assay: Cytotoxicity against human DU145 cells after 144 hrs by SRB assay; format: cell-based; settings: du-145, 144 h; method in brief: as §2
[19] = Growth inhibition of human VCaP cells after 144 hrs by SRB assay; format: functional; method in brief: as §2
[20] = molecular target: T1, Androgen receptor (Homo sapiens); assay: Inhibition of androgen receptor in R1881-stimulated human LNCAP cells assessed as reduction in PSA mRNA level at 0.5 to 20 uM after 24 hrs by RT-PCR analysis; format: cell-based
LNCaP [21] = assay: Induction of apoptosis in human LNCAP cells expressing mutant androgen receptor at 20 uM after 144 hrs by TUNEL assay; format: cell-based; method in brief: as §3
[22] = molecular target: T1, Androgen receptor (Homo sapiens); assay: Effect on nuclear import of wild-type human androgen receptor expressed in COS7 cells at 10 uM after 1 hr by immunofluorescence analysis; format: cell-based; settings: COS-7
Method in brief: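 Cos-7 cells on coverslips made quiescent, transfected with 1 μg pSG5-hAR, then stimulated with 10 nM R1881 for 60 min ± compounds. AR detected by immunofluorescence with anti-C19 antibody and Texas red secondary; nuclei stained with Hoechst.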

LNCaP-AR = assay: Induction of apoptosis in human LNCaP-AR cells expressing wild-type androgen receptor at 20 uM after 144 hrs by TUNEL assay; format: functional; method in brief: as §3
LNCaP [23] = assay: Inhibition of R1881-induced migration of human LNCAP cells at 10 uM by transwell assay; format: functional, cell-based
Method in brief: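 Quiescent LNCaP cells on collagen-coated transwell filters, 24 h after seeding, treated with 10 nM R1881 ± 10 μM compound. Migrated cells stained with Hoechst and counted by fluorescence microscopy; data given as relative increase in migrated cells.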

N#Cc1ccc(C[C@](O)(CS(=O)(=O)c2ccc(F)cc2)C(=O)Nc2ccc(C#N)c(C(F)(F)F)c2)cc1
Activity (Mus musculus): Non-toxic
Activity (VCaP [1]): Active
Activity [2]: Non-toxic
inhibition (LNCaP [3]): Active
Activity [4]: Non-toxic
Activity (VCaP [5]): Active
inhibition [6]: 65%
GI50 (LNCaP [7]): 1.6 µM
pIC50 (CWR22R): 5.30
inhibition [8]: Active
Activity (LNCaP [9]): Non-toxic
Activity [10]: Non-toxic
Activity (LNCaP [11]): Non-toxic
Activity [12]: Non-toxic
inhibition (LNCaP [13]): Active
inhibition [14]: 60%
GI50 (LNCaP [15]): 6.43 µM
GI50 [16]: 4.9 µM
inhibition [17]: Active
Activity (LNCaP [18]): Non-toxic
Activity (DU-145): Non-toxic
GI50 [19]: 1.42 µM
inhibition [20]: inactive
Activity (LNCaP [21]): Non-toxic
Activity [22]: inactive
Activity (LNCaP-AR): inactive
inhibition (LNCaP [23]): Active
